Assay results as given in ChEMBL document CHEMBL1129955, “Structure-activity relationships of alkyl- and alkoxy-substituted 1,4-dihydroquinoxaline-2,3-diones: potent and systemically active antagonists for the glycine site of the NMDA receptor” (J Med Chem, 1997).

How the values were obtained:
[1] = Partition coefficient (logP); type: physicochemical; settings: octanol/water
[2] = biological target: Glutamate receptor ionotropic, NMDA 1 (Rattus norvegicus, UniProt P35439); test: Potency for the N-methyl-D-aspartate glutamate receptor 1 glycine site by displacement of [3H]5,7-dichlorokynurenic acid (DCKA) binding in rat brain cortical membranes.; type: cell membranes, Membrane
Mus musculus = organism: Mus musculus; test: Anticonvulsant activity was measured by mouse maximal electroshock (MES) assay.; type: functional
Summary of the method: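 Mice; compounds dissolved in 0.05 M Tris, given iv; tested at peak activity 2 min after injection (one compound with slower onset tested at 15 min). Maximal electroshock seizure protection scored; ED50 by Litchfield and Wilcoxon analysis.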

[3] = biological target: T1, Glutamate receptor ionotropic, AMPA (Rattus norvegicus) (UniProt P19491+P19492+P19493+P19490); test: Dissociation constant(Kb) for Ionotropic glutamate receptor AMPA was determined from inhibition of currents activated by 10(uM) AMPA in Xenopus oocytes expressing rat cerebral cortex poly(A)+ RNA; type: functional, cell-based; settings: Oocyte
[4] = Selectivity index for the inhibition of NMDA receptors was estimated by dividing Kb AMPA by Kb NMDA
[5] = biological target: T1, Glutamate receptor ionotropic, AMPA (Rattus norvegicus); test: Dissociation constant(Kb) for Ionotropic glutamate receptor AMPA as inhibition of currents activated by 10 uM AMPA in Xenopus oocytes expressing rat cerebral cortex poly(A)+ RNA; type: functional, cell-based; settings: Oocyte

IC50 [2] [nM] | SMILES | further results
20 | O=[N+]([O-])c1c(Br)c(Br)cc2nc(O)c(O)nc12 | logP [1]: 0.74; ED50 (Mus musculus): 7.3 mg/kg
9300 | Cc1cc([N+](=O)[O-])c2[nH]c(=O)c(=O)[nH]c2c1 | 
3300 | Cc1cc2[nH]c(=O)c(=O)[nH]c2cc1C | 
53000 | COc1cc2[nH]c(=O)c(=O)[nH]c2c(OC(C)=O)c1OC | 
 | Cc1c(C#N)cc2nc(O)c(O)nc2c1[N+](=O)[O-] | Kb [3]: 590 nM; Selectivity index [4]: 20
 | Cc1c(Cl)cc2nc(O)c(O)nc2c1[N+](=O)[O-] | ED50 (Mus musculus): 1.2 mg/kg; Selectivity index [4]: 440; Kb [5]: 3500 nM
1400 | CCc1cc2[nH]c(=O)c(=O)[nH]c2cc1Cl | 
29 | CCc1cc2nc(O)c(O)nc2c([N+](=O)[O-])c1Cl | logP [1]: 0.92; ED50 (Mus musculus): 4.5 mg/kg
16000 | O=c1[nH]c2cc3ccccc3cc2[nH]c1=O | 
17000 | COc1cc2[nH]c(=O)c(=O)[nH]c2c(O)c1OC | 
11000 | Nc1c(F)cc2nc(O)c(O)nc2c1[N+](=O)[O-] | 
780 | Cc1cc2nc(O)c(O)nc2cc1Cl | 
4300 | CCCCOc1c(F)cc2nc(O)c(O)nc2c1[N+](=O)[O-] | 
 | O=[N+]([O-])c1c2c(cc3nc(O)c(O)nc13)CCC2 | Kb [3]: 17000 nM; Selectivity index [4]: 20
> 100000 | Oc1nc2cc3c(cc2nc1O)OCO3 | 
15000 | Oc1nc2cc3c(cc2nc1O)CCC3 | 
150 | COc1c(Cl)cc2[nH]c(=O)c(=O)[nH]c2c1[N+](=O)[O-] | 
3600 | CCOc1c(F)cc2nc(O)c(O)nc2c1[N+](=O)[O-] | 
160 | CCc1cc2[nH]c(=O)c(=O)[nH]c2c([N+](=O)[O-])c1CC | 
45 | Cc1cc2nc(O)c(O)nc2c([N+](=O)[O-])c1Cl | logP [1]: 0.44; ED50 (Mus musculus): 1.9 mg/kg

IC50 [2] [nM] | SMILES | further results
17000 | COc1cc2[nH]c(=O)c(=O)[nH]c2cc1OC | 
64 | COc1c(Br)cc2[nH]c(=O)c(=O)[nH]c2c1[N+](=O)[O-] | 
5.9 | O=c1[nH]c2cc(Cl)c(Cl)c([N+](=O)[O-])c2[nH]c1=O [LICOSTINEL] | logP [1]: 0.21; ED50 (Mus musculus): 4 mg/kg
95 | Cc1c(F)cc2nc(O)c(O)nc2c1[N+](=O)[O-] | logP [1]: 0.08; ED50 (Mus musculus): 1.8 mg/kg
4000 | O=[N+]([O-])c1c(OCCCc2ccccc2)c(F)cc2nc(O)c(O)nc12 | 
150 | Cc1c(Cl)cc2nc(O)c(O)nc2c1N | 
4.7 | Cc1c(Cl)cc2[nH]c(=O)c(=O)[nH]c2c1[N+](=O)[O-] | logP [1]: 0.49
1800 | CCc1cc2[nH]c(=O)c(=O)[nH]c2cc1CC | 
8.7 | Cc1c(Br)cc2nc(O)c(O)nc2c1[N+](=O)[O-] | logP [1]: 0.61; ED50 (Mus musculus): 2 mg/kg
82 | CCc1cc2nc(O)c(O)nc2c([N+](=O)[O-])c1Br | logP [1]: 1.04; ED50 (Mus musculus): 11 mg/kg
640 | CCSc1c(Cl)cc2nc(O)c(O)nc2c1[N+](=O)[O-] | 
1000 | COc1cc2nc(O)c(O)nc2cc1Br | 
130 | CCc1c(Cl)cc2nc(O)c(O)nc2c1[N+](=O)[O-] | 
2800 | N#Cc1cc([N+](=O)[O-])c2[nH]c(=O)c(=O)[nH]c2c1 | 
3100 | O=c1[nH]c2cc3c(c([N+](=O)[O-])c2[nH]c1=O)CCC3 | 
29 | Cc1cc2nc(O)c(O)nc2c([N+](=O)[O-])c1C | logP [1]: 0.58; ED50 (Mus musculus): 2.6 mg/kg; Selectivity index [4]: 79; Kb [5]: 3100 nM
> 100000 | Oc1cc2nc(O)c(O)nc2cc1O | 
1900 | COc1c(F)cc2[nH]c(=O)c(=O)[nH]c2c1[N+](=O)[O-] | 
73 | Cc1c(C#N)cc2[nH]c(=O)c(=O)[nH]c2c1[N+](=O)[O-] | 
